Data as given in ChEMBL document CHEMBL4130578, “Synthesis, biological evaluation and structure-activity relationship studies of hederacolchiside E and its derivatives as potential anti-Alzheimer agents” (Eur J Med Chem, 2018).
Activity calls are given as the source filed them. The calls are words filed in the database; no cut-off is given here.

Key:
PC-12 [1] = assay: Cytoprotection against H2O2-induced cell injury in rat PC12 cells assessed as increase in cell viability preincubated for 12 hrs followed by H2O2 addition measured after 12 hrs by MTT assay; type: functional, cell-based
Procedure, shortened: (§1)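 PC12 cells grown in RPMI-1640 with 15% FBS and penicillin/streptomycin, subcultured every 2 days and cultured 8 days before use. Cells seeded at 1 × 10^4/well, after 12 h pretreated with compound 12 h, then exposed to 200 µM H2O2 for 12 h. MTT added for 4 h, formazan dissolved in DMSO, OD 490 nm read. Viability given as % of untreated control, mean ± SD, n = 3, ANOVA with Dunnett's test.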

PC-12 [2] = assay: Cytoprotection against amyloid beta (1 to 42)-induced cell injury in rat PC12 cells assessed as cell viability at 10 uM preincubated for 12 hrs followed by amyloid beta (1 to 42) addition measured after 12 hrs by MTT assay (reference value: 55.3 +/- 1.5%); type: functional; conditions: read-out: Activity
PC-12 [3] = assay: Cytoprotection against amyloid beta (1 to 42)-induced cell injury in rat PC12 cells assessed as cell viability at 50 uM preincubated for 12 hrs followed by amyloid beta (1 to 42) addition measured after 12 hrs by MTT assay (reference value: 55.3 +/- 1.5%); type: functional; conditions: read-out: Activity
PC-12 [4] = assay: Cytotoxicity against rat PC12 cells assessed as decrease in cell viability at high concentration after 12 hrs by MTT assay; type: cell-based; conditions: pc-12, 12 h
PC-12 [5] = assay: Cytoprotection against amyloid beta (1 to 42)-induced cell injury in rat PC12 cells assessed as cell viability at 100 uM preincubated for 12 hrs followed by amyloid beta (1 to 42) addition measured after 12 hrs by MTT assay (reference value: 55.3 +/- 1.5%); type: functional; conditions: read-out: Activity
PC-12 [6] = assay: Cytoprotection against H2O2-induced cell injury in rat PC12 cells assessed as increase in cell viability at 1 to 10 uM preincubated for 12 hrs followed by H2O2 addition measured after 12 hrs by MTT assay; type: functional, cell-based; procedure, shortened: as §1
PC-12 [7] = assay: Cytotoxicity against rat PC12 cells assessed as decrease in cell viability at 50 uM after 12 hrs by MTT assay; type: cell-based; conditions: pc-12, 12 h
PC-12 [8] = assay: Cytoprotection against amyloid beta (1 to 42)-induced toxicity in rat PC12 cells assessed as LDH release at 10 uM preincubated with cells followed by amyloid beta (1 to 42) addition measured after 24 hrs by LDH assay (reference value: 153%); type: functional
PC-12 [9] = assay: Cytoprotection against amyloid beta (1 to 42)-induced toxicity in rat PC12 cells assessed as LDH release at 50 uM preincubated with cells followed by amyloid beta (1 to 42) addition measured after 24 hrs by LDH assay (reference value: 153%); type: functional
PC-12 [10] = assay: Cytoprotection against amyloid beta (1 to 42)-induced toxicity in rat PC12 cells assessed as LDH release at 100 uM preincubated with cells followed by amyloid beta (1 to 42) addition measured after 24 hrs by LDH assay (reference value: 153%); type: functional
PC-12 [11] = assay: Cytoprotection against amyloid beta (1 to 42)-induced oxidative damage in rat PC12 cells assessed as intracellular ROS level at 10 uM preincubated with cells followed by amyloid beta (1 to 42) addition measured after 24 hrs by DCFH-DA staining based flow cytometry (reference value: 51.4%); type: functional
PC-12 [12] = assay: Cytoprotection against amyloid beta (1 to 42)-induced oxidative damage in rat PC12 cells assessed as intracellular ROS level at 50 uM preincubated with cells followed by amyloid beta (1 to 42) addition measured after 24 hrs by DCFH-DA staining based flow cytometry (reference value: 51.4%); type: functional
PC-12 [13] = assay: Cytoprotection against amyloid beta (1 to 42)-induced oxidative damage in rat PC12 cells assessed as intracellular ROS level at 100 uM preincubated with cells followed by amyloid beta (1 to 42) addition measured after 24 hrs by DCFH-DA staining based flow cytometry (reference value: 51.4%); type: functional
PC-12 [14] = assay: Cytoprotection against amyloid beta (1 to 42)-induced oxidative damage in rat PC12 cells assessed as reduction in intracellular ROS level preincubated with cells followed by amyloid beta (1 to 42) addition measured after 24 hrs by DCFH-DA staining based flow cytometry; type: functional, cell-based
PC-12 [15] = assay: Cytoprotection against amyloid beta (1 to 42)-induced damage in rat PC12 cells assessed as reduction in intracellular MDA level preincubated with cells followed by amyloid beta (1 to 42) addition measured after 24 hrs by TBA assay; type: functional, cell-based
Procedure, shortened: (§2)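 For the MDA readout, PC12 cells were given 40 µM Aβ1-42 for 24 h with or without compound (10, 50, 100 µM). Samples were mixed with two volumes of TBA reagent (0.375% TBA, 15% trichloroacetic acid, 0.1 mM EDTA) and heated at 95 °C for 40 min. After cooling and centrifugation at 3000 × g for 10 min, supernatant A532 was read. Mean ± SD, n = 3.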

PC-12 [16] = assay: Cytoprotection against amyloid beta (1 to 42)-induced damage in rat PC12 cells assessed as intracellular MDA level at 10 uM preincubated with cells followed by amyloid beta (1 to 42) addition measured after 24 hrs by TBA assay; type: functional; procedure, shortened: as §2
PC-12 [17] = assay: Cytoprotection against amyloid beta (1 to 42)-induced damage in rat PC12 cells assessed as intracellular MDA level at 50 uM preincubated with cells followed by amyloid beta (1 to 42) addition measured after 24 hrs by TBA assay; type: functional; procedure, shortened: as §2
PC-12 [18] = assay: Cytoprotection against amyloid beta (1 to 42)-induced damage in rat PC12 cells assessed as intracellular MDA level at 100 uM preincubated with cells followed by amyloid beta (1 to 42) addition measured after 24 hrs by TBA assay; type: functional; procedure, shortened: as §2

SMILES | Activity (PC-12 [1]) | viability at 10 µM (PC-12 [2]) | viability at 50 µM (PC-12 [3]) | viability at 100 µM (PC-12 [5]) | other results
C[C@@H]1O[C@@H](O[C@H]2[C@H](O[C@H]3CC[C@]4(C)[C@H]5CC=C6[C@@H]7CC(C)(C)CC[C@]7(C(=O)O[C@@H]7O[C@H](CO[C@@H]8O[C@H](CO)[C@@H](O[C@@H]9O[C@@H](C)[C@H](O)[C@@H](O)[C@H]9O)[C@H](O)[C@H]8O)[C@@H](O)[C@H](O)[C@H]7O)CC[C@@]6(C)[C@]5(C)CC[C@H]4C3(C)C)OC[C@H](O[C@@H]3OC[C@@H](O)[C@H](O)[C@H]3O)[C@@H]2O)[C@H](O)[C@H](O)[C@H]1O | Dose-dependent effect | 52.7% | 55.7% | – | –
C[C@@H]1O[C@@H](O[C@H]2[C@H](O[C@H]3CC[C@]4(C)[C@H]5CC=C6[C@@H]7CC(C)(C)CC[C@]7(C(=O)O[C@@H]7O[C@H](CO)[C@@H](O)[C@H](O)[C@H]7O)CC[C@@]6(C)[C@]5(C)CC[C@H]4C3(C)C)OC[C@H](O[C@@H]3O[C@H](CO)[C@@H](O)[C@H](O)[C@H]3O)[C@@H]2O)[C@H](O)[C@H](O)[C@H]1O | – | 14.5% | 10.3% | – | Activity (PC-12 [4]): Toxic
C[C@@H]1O[C@@H](O[C@H]2[C@H](O[C@H]3CC[C@]4(C)[C@H]5CC=C6[C@@H]7CC(C)(C)CC[C@]7(C(=O)O[C@@H]7O[C@H](CO[C@@H]8O[C@H](CO)[C@@H](O[C@@H]9O[C@@H](C)[C@H](O)[C@@H](O)[C@H]9O)[C@H](O)[C@H]8O)[C@@H](O)[C@H](O)[C@H]7O)CC[C@@]6(C)[C@]5(C)CC[C@H]4C3(C)C)OC[C@H](O[C@@H]3O[C@@H](C)[C@H](O)[C@@H](O)[C@H]3O)[C@@H]2O)[C@H](O)[C@H](O)[C@H]1O | Dose-dependent effect | 61.4% | 68.4% | 74.6% | –
C[C@@H]1O[C@@H](O[C@H]2[C@H](O[C@H]3CC[C@]4(C)[C@H]5CC=C6[C@@H]7CC(C)(C)CC[C@]7(C(=O)O[C@@H]7O[C@H](CO[C@@H]8O[C@H](CO)[C@@H](O[C@@H]9O[C@@H](C)[C@H](O)[C@@H](O)[C@H]9O)[C@H](O)[C@H]8O)[C@@H](O)[C@H](O)[C@H]7O)CC[C@@]6(C)[C@]5(C)CC[C@H]4C3(C)C)OC[C@H](O[C@@H]3O[C@H](CO)[C@@H](O)[C@H]3O)[C@@H]2O)[C@H](O)[C@H](O)[C@H]1O | Dose-dependent effect | 58.5% | 57.9% | – | –
C[C@@H]1O[C@@H](O[C@H]2[C@H](O[C@H]3CC[C@]4(C)[C@H]5CC=C6[C@@H]7CC(C)(C)CC[C@]7(C(=O)O[C@@H]7O[C@H](CO[C@@H]8O[C@H](CO)[C@@H](O[C@@H]9O[C@@H](C)[C@H](O)[C@@H](O)[C@H]9O)[C@H](O)[C@H]8O)[C@@H](O)[C@H](O)[C@H]7O)CC[C@@]6(C)[C@]5(C)CC[C@H]4C3(C)C)OC[C@H](O)[C@@H]2O)[C@H](O)[C@H](O)[C@H]1O [HEDERASAPONIN B] | – | 54.3% | 60.3% | – | Activity (PC-12 [6]): Active; Activity (PC-12 [7]): Toxic
C[C@@H]1O[C@@H](O[C@H]2[C@H](O[C@H]3CC[C@]4(C)[C@H]5CC=C6[C@@H]7CC(C)(C)CC[C@]7(C(=O)O[C@@H]7O[C@H](CO[C@@H]8O[C@H](CO)[C@@H](O[C@@H]9O[C@@H](C)[C@H](O)[C@@H](O)[C@H]9O)[C@H](O)[C@H]8O)[C@@H](O)[C@H](O)[C@H]7O)CC[C@@]6(C)[C@]5(C)CC[C@H]4C3(C)C)OC[C@H](O[C@@H]3O[C@H](CO)[C@@H](O)[C@H](O)[C@H]3O)[C@@H]2O)[C@H](O)[C@H](O)[C@H]1O | Dose-dependent effect | 57% | 65.8% | 70.4% | Activity (PC-12 [8]): 147.4%; Activity (PC-12 [9]): 138.5%; Activity (PC-12 [10]): 126.7%; Activity (PC-12 [11]): 43%; Activity (PC-12 [12]): 35%; Activity (PC-12 [13]): 29.2%; Activity (PC-12 [14]): Dose-dependent effect; Activity (PC-12 [15]): Dose-dependent effect; Activity (PC-12 [16]): 2.5 nmol/mL; Activity (PC-12 [17]): 1.9 nmol/mL; Activity (PC-12 [18]): 1.3 nmol/mL
C[C@@H]1O[C@@H](O[C@H]2[C@H](O[C@H]3CC[C@]4(C)[C@H]5CC=C6[C@@H]7CC(C)(C)CC[C@]7(C(=O)O[C@@H]7O[C@H](CO[C@@H]8O[C@H](CO)[C@@H](O[C@@H]9O[C@@H](C)[C@H](O)[C@@H](O)[C@H]9O)[C@H](O)[C@H]8O)[C@@H](O)[C@H](O)[C@H]7O)CC[C@@]6(C)[C@]5(C)CC[C@H]4C3(C)C)OC[C@H](O[C@@H]3O[C@H](CO)[C@H](O)[C@H](O)[C@H]3O)[C@@H]2O)[C@H](O)[C@H](O)[C@H]1O | Dose-dependent effect | 52.6% | 58.6% | – | –
C[C@@H]1O[C@@H](O[C@H]2[C@H](O)[C@@H](O)[C@H](OC[C@H]3O[C@@H](OC(=O)[C@]45CCC(C)(C)C[C@H]4C4=CC[C@@H]6[C@@]7(C)CC[C@H](O[C@@H]8OC[C@H](O)[C@H](O)[C@H]8O)C(C)(C)[C@@H]7CC[C@@]6(C)[C@]4(C)CC5)[C@H](O)[C@@H](O)[C@@H]3O)O[C@@H]2CO)[C@H](O)[C@H](O)[C@H]1O [CIWUJIANOSIDE C3] | – | 55.9% | 69.9% | 79.1% | Activity (PC-12 [6]): Active; Activity (PC-12 [7]): Toxic; Activity (PC-12 [8]): 143.7%; Activity (PC-12 [9]): 134.4%; Activity (PC-12 [10]): 126.3%; Activity (PC-12 [11]): 45%; Activity (PC-12 [12]): 30.7%; Activity (PC-12 [13]): 20.6%; Activity (PC-12 [14]): Dose-dependent effect; Activity (PC-12 [15]): Dose-dependent effect; Activity (PC-12 [16]): 2 nmol/mL; Activity (PC-12 [17]): 1.6 nmol/mL; Activity (PC-12 [18]): 1.2 nmol/mL
C[C@@H]1O[C@@H](O[C@H]2[C@H](O[C@H]3CC[C@]4(C)[C@H]5CC=C6[C@@H]7CC(C)(C)CC[C@]7(C(=O)O[C@@H]7O[C@H](CO[C@@H]8O[C@H](CO)[C@@H](O)[C@H](O)[C@H]8O)[C@@H](O)[C@H](O)[C@H]7O)CC[C@@]6(C)[C@]5(C)CC[C@H]4C3(C)C)OC[C@H](O[C@@H]3O[C@H](CO)[C@@H](O)[C@H](O)[C@H]3O)[C@@H]2O)[C@H](O)[C@H](O)[C@H]1O | – | 29.5% | 19.8% | – | Activity (PC-12 [4]): Toxic
C[C@@H]1O[C@@H](O[C@H]2[C@H](O[C@H]3CC[C@]4(C)[C@H]5CC=C6[C@@H]7CC(C)(C)CC[C@]7(C(=O)O[C@@H]7O[C@H](CO[C@@H]8O[C@H](CO)[C@@H](O[C@@H]9O[C@@H](C)[C@H](O)[C@@H](O)[C@H]9O)[C@H](O)[C@H]8O)[C@@H](O)[C@H](O)[C@H]7O)CC[C@@]6(C)[C@]5(C)CC[C@H]4C3(C)C)OC[C@H](O[C@@H]3OC[C@H](O)[C@H](O)[C@H]3O)[C@@H]2O)[C@H](O)[C@H](O)[C@H]1O | Dose-dependent effect | 58.3% | 59.7% | – | –
